High-throughput results from PubChem BioAssay.
Compounds with a hit are over-represented: about 2.1% of the library has one in this group of screens.
STEP inh: inhibitors of human striatal-enriched phosphatase STEP | recombinant STEP, OMFP fluorogenic substrate, fluorescence | AID 588621 | inhibition, % at 20 µM | 360,000 compounds, 0.25% hits | P54829;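 active = inhibition at 20 µM, scaled per plate between control wells, above about 37%, limit read from the data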
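Material: STEP (striatal-enriched tyrosine phosphatase) enzyme, cell-free | Medium: 50 mM Bis-Tris pH 6.0 with 2.5 mM DTT and 0.005% Tween 20 | Read-out: Percent inhibition scaled to no-enzyme and uninhibited-enzyme controls, plate-pattern corrected | Signal: Fluorescence read at 480 nm ex / 540 nm em | Times: 20 min reaction, room temperature, in the dark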
LMPTP block: blocks human LMPTP phosphatase; P24666; recombinant LMPTP-A, OMFP fluorogenic substrate, fluorescence intensity; inhibition, % at 20 µM; 360,000 compounds, 0.22% hits;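 active = compounds that cut the enzyme signal by at least half of the control window in the single-dose screen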
Target sequence (P24666 whole entry, looked up): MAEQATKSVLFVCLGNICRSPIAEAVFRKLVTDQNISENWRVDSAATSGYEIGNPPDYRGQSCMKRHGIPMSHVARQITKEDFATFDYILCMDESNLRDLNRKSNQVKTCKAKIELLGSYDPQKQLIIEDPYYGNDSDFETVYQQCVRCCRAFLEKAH
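Test system – LMPTP-A phosphatase enzyme · Quantity – 0.625 nM LMPTP-A final · Reagent – OMFP substrate, 400 µM final · Dosing – one test concentration per compound, 20 µM, with 3% DMSO overall · Timing – 50 min enzyme reaction at room temperature, protected from light · Detection – fluorescence intensity · Controls – substrate-only low control, DMSO enzyme-plus-substrate high control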
SUMO1 PPI mod: modulators of human SUMO1-mediated protein-protein interactions. P63165. SUMO1 binding to a labelled peptide, TR-FRET, 1 h. 360,000 compounds, 0.33% hits. inhibition, % at 20 µM; in the data active = inhibition above about 37%
Target sequence (P63165 whole entry, looked up): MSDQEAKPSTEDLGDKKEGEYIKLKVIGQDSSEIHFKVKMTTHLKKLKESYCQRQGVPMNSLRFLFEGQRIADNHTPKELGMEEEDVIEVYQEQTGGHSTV
Scp-1 inhibitor: Scp-1 (human) phosphatase inhibition; inhibition, % at 20 µM; Q9GZU7; Recombinant Scp1, phosphopeptide, malachite green phosphate absorbance; 340,000 compounds, 0.88% hits;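 active = inhibition above about 50% at 20 µM, limit read from the data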
Target sequence (Q9GZU7 76-261 limits assumed): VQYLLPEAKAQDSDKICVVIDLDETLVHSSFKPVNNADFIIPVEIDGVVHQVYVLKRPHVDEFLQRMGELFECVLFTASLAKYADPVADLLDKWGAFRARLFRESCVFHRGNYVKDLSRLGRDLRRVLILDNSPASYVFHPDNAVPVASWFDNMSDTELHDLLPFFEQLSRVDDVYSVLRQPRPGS
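Test system: SCP-1 phosphatase catalytic domain, residues 76-261; measured by: colorimetric phosphate reagent with accelerator and stabiliser, absorbance at 630 nm; timing: enzyme reaction 45 min at room temperature, colour 5 min, stabilisation 30 min; also added: Phosphorylated 17-residue peptide substrate; compound dosing: one concentration, 20 µM, with 1.0% DMSO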
DNMT1 inh: blocks human DNA methyltransferase DNMT1 | P26358 | DNMT1 molecular beacon, Hinp1I cleavage, fluorescence | inhibition (reported as % activation of signal), % at 10 µM | AID 588458 | 360,000 compounds, 0.83% hits; in the data active = inhibition above about 50%
GRK2 inh: blocks RNA aptamer binding to human GRK2; bead flow cytometry, FAM-aptamer displacement from GRK2; inhibition of aptamer binding, % at 10 µM; 330,000 compounds, 0.59% hits; AID 488847;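 active = inhibition of aptamer binding above 40%, roughly 3 SD of noise, on plates passing a quality check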;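 note: median bead fluorescence of bound FAM aptamer so fluorescent compounds give negative values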
Numbers stand for hits; i = inactive; nt = not tested or not shown.

SMILES	STEP inh	LMPTP block	SUMO1 PPI mod	Scp-1 inhibitor	DNMT1 inh	GRK2 inh
O=C(Nc1cccnc1)c1ccc2nc(-c3ccccc3)c(-c3ccccc3)nc2c1	i	i	i	i	i	i
CCOC(=O)c1ccc2c(c1)nc(-c1ccc(F)cc1)c1nccn12	i	i	48	i	i	i
Cc1ccc2nc(-c3cccc(Br)c3)c(Cc3ccccn3)n2c1	i	i	i	nt	i	nt
COc1ccc(NC(=O)C(c2ccccc2)n2c(=O)c(-c3ccco3)nc3ccccc32)cc1 (centres undefined)	nt	i	i	nt	nt	nt
N#Cc1cc2ccc(N3CCOCC3)cc2cc1C#N	i	i	44	i	i	i
COc1ccc(Nc2nc(NCc3cccs3)nc3ccsc23)cc1OC	i	56	i	nt	i	nt
CCOc1cccc(/C(O)=C2/C(=O)C(=O)N(Cc3cccnc3)C2c2ccco2)c1 (centres undefined)	i	i	i	i	i	i
CC(NC(=O)Cn1ncc(Cl)c(Cl)c1=O)C12CC3CC(CC(C3)C1)C2 (centres undefined)	i	i	i	i	59.2	i
O=C(COC(=O)Cc1ccc(Cl)cc1)Nc1ccc(OC(F)F)cc1	i	i	i	i	i	44
CCC(=O)N1N=C(c2cccs2)CC1c1ccc(OC)cc1 (centres undefined)	i	i	i	i	i	i
O=C(NCCNc1ccc([N+](=O)[O-])cc1)c1cccs1	i	i	i	i	i	i
CCOc1ccc(NC(=O)c2ccc(CNc3c(NC4CCCCC4)c(=O)c3=O)cc2)cc1	i	i	i	i	56	i
O=C(O)c1csc(N/N=C/c2ccc(Br)cc2)n1	i	59	i	i	i	nt
O=C(Nc1nc(-c2ccccn2)cs1)c1cc2ccccc2o1	i	i	i	i	i	i
O=C(CSc1nnc(SCc2ccccc2)s1)N/N=C/c1c[nH]c2ccccc12	i	i	75	i	i	nt
CCC(=O)n1nc(-c2ccc(Cl)cc2)nc1N	i	i	i	i	i	i
CCCCC(CC)CN=C(N)NC(N)=NCCCCCCN=C(N)NC(N)=NCC(CC)CCCC (centres undefined)	i	i	86.0	i	i	i
COC(=O)c1ccc2c(c1)C(=O)/C(=C/c1ccc(O)cc1)O2	i	i	47.1	i	i	i
CC(C)CC1C(=O)N(Cc2cn(CC3CCCCC3)nn2)CCS(=O)(=O)N1Cc1ccc(-c2cccc(CO)c2)cc1 (centres undefined)	i	i	i	nt	i	nt
COCC(=O)Nc1ccc([N+](=O)[O-])cc1OC	i	i	i	i	i	i
Cc1cc2[nH]c3c4ccccc4nc(C)c3c2cc1C	i	55	i	i	i	nt
NS(=O)(=O)c1ccc(N/N=C/c2ccccc2Br)cc1	i	i	59.6	i	i	i
CCOC(=O)c1cnc(SSc2ncc(C(=O)OCC)c(N)n2)nc1N	i	78.3	i	i	i	i
CCOc1ccc(S(=O)(=O)NCc2ccccc2)cc1C(N)=O	i	i	i	i	i	i
Nc1ccc(C(=O)Nc2nc3ccccc3s2)cc1	i	i	i	60.4	i	i
SMILES	STEP inh	LMPTP block	SUMO1 PPI mod	Scp-1 inhibitor	DNMT1 inh	GRK2 inh
C#CC(=O)CC1(CN(Cc2ccccc2)C(=O)OC(C)(C)C)CCCCC1	i	i	i	i	54	nt
C[C@H]1CN([C@@H](C)CO)C(=O)c2cc(Br)cnc2O[C@@H]1CN(C)C(=O)Nc1ccc(C(F)(F)F)cc1	i	i	i	nt	i	nt
Cc1cccc2nc(-c3ccccc3)nc(N[C@@H](CO)c3ccccc3)c12	i	54	i	i	i	i
COc1ccccc1CN1CC(C(=O)NCc2cccc(Cl)c2)CCC1=O (centres undefined)	i	i	i	i	i	i
O=C(COC(=O)c1ccccn1)c1ccc([N+](=O)[O-])cc1	i	i	i	i	i	i
O=C(Oc1ccc(-c2nnco2)cc1)c1cc(S(=O)(=O)N2CCOCC2)ccc1F	i	i	i	nt	i	nt
COc1ccc(OC)c(S(=O)(=O)Nc2ccc3c(c2)OCCO3)c1	i	i	i	nt	i	nt
O=C(N/N=C/c1ccc(-c2ccc(Cl)c(C(=O)O)c2)o1)c1cc2c(ccc3ccccc32)o1	i	i	i	88.8	i	i
COc1ccc(NC(=O)Cn2ncc(Cl)c(Cl)c2=O)cc1S(=O)(=O)N1CCOCC1	i	i	i	99	i	i
